We go through eleven molecules from ChEMBL document CHEMBL1122328, “Hypolipidemic activity of phthalimide derivatives. 2. N-phenylphthalimide and derivatives” (1983).

Type in all cases: functional
Assay [1] concerns Mus musculus. Description: Effect on Serum cholesterol levels on CF1 male mice at a dose of 20 (mg/kg)/day after 9 days. Put shortly:
(§1)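 CF1 male mice (~25 g), drug suspended in 1% carboxymethylcellulose in water, given ip daily for 16 days; n = 6; vehicle control. Tail-vein blood on days 9 and 16, serum cholesterol by modified Liebermann–Burchard reaction; day-14 serum triglyceride by commercial kit; expressed as % control.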

Assay [2] concerns Mus musculus. Description: Effect on Serum triglyceride levels on CF1 male mice at a dose of 20 (mg/kg)/day after 14 days. Put shortly:
as §1

Assay [3] relates to Mus musculus. Description: Effect on Serum cholesterol levels on CF1 male mice at a dose of 20 (mg/kg)/day after 16 days. Put shortly: as §1

Turning to `CC(=O)c1cccc(N2C(=O)c3ccccc3C2=O)c1`, the results for the Control in the assay with Mus musculus [1] and with Mus musculus [2] were 87% and 74%, respectively. The “Serum cholesterol (% of control)” value in the assay with Mus musculus [3] came out at 84%.

For `O=C1c2ccccc2C(=O)N1c1ccccc1` [N-PHENYL-PHTHALIMIDE], the figures for the Control with Mus musculus [1] and in the assay on Mus musculus [2] were 92% and 61%, respectively. Further, the “Serum cholesterol (% of control)” value in the assay on Mus musculus [3] was found to be 57%.

As to `O=C1NC(=O)c2ccccc21` [PHTHALIMIDE], the Control was 63% in the assay with Mus musculus [1] and 44% in the assay on Mus musculus [2]. Besides, the “Serum cholesterol (% of control)” value with Mus musculus [3] was 57%.

For the molecule `CCOC(=O)C(C)(C)Oc1ccc(Cl)cc1` [CLOFIBRATE], the Control in the assay on Mus musculus [1] came out at 98%; in the assay with Mus musculus [2], 91%. Also, in the assay with Mus musculus [3], the “Serum cholesterol (% of control)” value is on record as 96%.

As for `CCc1ccccc1N1C(=O)c2ccccc2C1=O`, the Control in the assay with Mus musculus [1] was found to be 88%; in the assay with Mus musculus [2], 92%. In addition, in the assay on Mus musculus [3], the “Serum cholesterol (% of control)” value is recorded as 103%.

As to `CCc1ccc(N2C(=O)c3ccccc3C2=O)cc1`, the Control in the assay with Mus musculus [1] turned out to be 89%; with Mus musculus [2], 96%. Moreover, the “Serum cholesterol (% of control)” value with Mus musculus [3] came out at 89%.

Turning to `O=C(O)c1ccc(N2C(=O)c3ccccc3C2=O)cc1`, the Control in the assay on Mus musculus [1] worked out at 89%; with Mus musculus [2], 58%. Besides, the “Serum cholesterol (% of control)” value with Mus musculus [3] amounted to 53%.

For `O=C(O)c1cccc(N2C(=O)c3ccccc3C2=O)c1`, the Control in the assay with Mus musculus [1] stood at 81%; in the assay on Mus musculus [2] it was 71%. Moreover, the “Serum cholesterol (% of control)” value in the assay on Mus musculus [3] amounted to 69%.

For `O=C(O)c1ccccc1N1C(=O)c2ccccc2C1=O` [N-PHTHALOYLANTHRANILIC ACID], the Control amounted to 92% in the assay on Mus musculus [1] and 78% in the assay on Mus musculus [2]. Further, in the assay with Mus musculus [3], the “Serum cholesterol (% of control)” value worked out at 77%.

For `CC(=O)c1ccc(N2C(=O)c3ccccc3C2=O)cc1`, the figures for the Control with Mus musculus [1] and with Mus musculus [2] were 83% and 66%, respectively. In addition, in the assay with Mus musculus [3], the “Serum cholesterol (% of control)” value was determined as 55%.

For `CCc1cccc(N2C(=O)c3ccccc3C2=O)c1`, the Control with Mus musculus [1] was determined as 89%; with Mus musculus [2], 95%. Further, the “Serum cholesterol (% of control)” value with Mus musculus [3] came to 82%.
